Source: PubChem BioAssay
A selection: hits, their analogues and other compounds. The true share with any hit is near 2.1%.
CXCR6 block – inhibitors of human CXCR6 receptor; O00574; CHO-K1 PathHunter CXCR6 beta-arrestin, luminescence; 360,000 tested, 0.36% active; inhibition, % at 20 µM; in the data active means inhibition above about 34%, passing the limit was not always enough;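 further: antagonist mode with CXCL16 agonist at 10 nM final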
APJ antagonist – APJ receptor antagonism. inhibition, % at 20 µM. 330,000 tested, 0.32% active. CHO-K1 APJ beta-arrestin complementation, luminescence;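 active means inhibition above about 40% at 20 µM, limit read from the data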;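 further: cells challenged with 10 nM apelin-13 agonist together with compound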
APJ ag – agonists of human APJ apelin receptor. activation, % at 20 µM. CHO-K1 APJ PathHunter beta-arrestin, luminescence; 0% DMSO wells, 100% apelin. P35414. 330,000 tested, 0.11% active;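 active means activation more than six SD over the plate average, tested at 20 µM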
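Incubation: overnight seeding, 90 min compound at 25 °C, 1 h detection; test system: PathHunter CHO-K1 APJ (AGTRL-1) beta-arrestin reporter cells; amount: 1000 cells/well; doses: one dose, 20 µM compound, 1% DMSO; measured by: beta-gal luminescence; measure: agonist-driven arrestin binding to APJ; benchmarks: negative DMSO alone, positive Apelin-13 at 10 nM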
CCR6 antag – antagonists of human CCR6 receptor; P51684; CHO-K1 CCR6 PathHunter beta-arrestin, luminescence, CCL20-stimulated; inhibition, % at 20 µM; 340,000 tested, 0.49% active; AID 493098;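 active means compounds whose inhibition of the agonist-driven luminescence signal at 20 µM reaches about 50%, limit read from the data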;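 further: cells stimulated with CCL20 at 14 nM final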
EBI2 block – antagonists of human EBI2 receptor. P32249. EBI2 beta-arrestin recruitment, luminescence, 7a,25-OHC stimulated. inhibition, % at 5 µM. 360,000 tested, 0.81% active; in the data active means inhibition above about 38%;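 further: enzyme fragment complementation signal reports receptor beta-arrestin coupling in cells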
Target sequence (P32249 whole entry, looked up, the tested form may be a part): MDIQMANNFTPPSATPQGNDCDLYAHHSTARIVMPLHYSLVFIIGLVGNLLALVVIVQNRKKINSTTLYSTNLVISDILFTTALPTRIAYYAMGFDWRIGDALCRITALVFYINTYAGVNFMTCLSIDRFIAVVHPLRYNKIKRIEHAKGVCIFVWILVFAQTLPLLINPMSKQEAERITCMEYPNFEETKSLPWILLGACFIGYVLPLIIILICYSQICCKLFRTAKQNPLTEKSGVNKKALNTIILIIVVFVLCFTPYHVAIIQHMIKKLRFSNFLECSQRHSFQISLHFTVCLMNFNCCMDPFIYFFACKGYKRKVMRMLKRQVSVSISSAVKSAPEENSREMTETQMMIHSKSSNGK
HTR2A ag – mouse HTR2A agonism via beta-arrestin recruitment. activation, % at 7.6 µM. 360,000 tested, 0.66% active. CHO-K1 mHTR2A beta-arrestin complementation, luminescence; percent of 30 µM serotonin response. AID 624169. P35363;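 active means activation above a run cutoff, the mean activation of all tested compounds plus 3 SD, cut at about 14% in these data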
EBI2 conf – EBI2 (human) antagonism, single concentration confirmation; shares compounds with EBI2 block; inhibition, % at 5 µM; 2,400 tested, 29% active; EBI2 beta-arrestin luminescence, 7a,25-OHC antagonism;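 active means inhibition of at least 50%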
EBI2 agonist – EBI2 agonism counter-screen; shares compounds with EBI2 block; EBI2-expressing cells, agonist mode, luminescence, 60 min; 0% vehicle, 100% 7α,25-dihydroxycholesterol control; activation, % at 5 µM; AID 652000; 2,400 tested, under 10 active;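 active means activation of at least 50%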
bGal counter – beta-galactosidase inhibition counter-screen. shares compounds with EBI2 block. purified beta-galactosidase, luminescent Galacton Star, 15 min. inhibition, % at 5 µM. 2,400 tested, 1% active. AID 652176;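 active means replicate-average signal at least 3 plate SD below neutral wells, shown as high inhibition, flagging enzyme-inhibiting false positives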;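 further: higher means stronger loss of beta-gal luminescence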
Of the large screens only hits and unclear results are named; the others gave an inactive call (follow-up assays come after a bar, where shown).

Cc1ccc(OCCNC(=O)c2cc(C(=O)NCCOc3ccc(C)cc3)cc([N+](=O)[O-])c2)cc1	EBI2 block 47 | EBI2 conf inactive | EBI2 agonist inactive | bGal counter inactive
CCN(CC)CCNC(=O)c1ccc(Cl)c(S(=O)(=O)Nc2ccc(Cl)cc2)c1	none
Cc1cccn2c(=O)c(C(=O)NC3CCCCC3)c(O)nc12	none
COc1cccc(OCCNc2cc(N3CCOCC3)ccc2[N+](=O)[O-])c1	EBI2 block 44 | EBI2 conf inactive | EBI2 agonist inactive | bGal counter inactive
CN1CCN(C(=O)c2ccc(N(C)S(=O)(=O)c3cccs3)cc2)CC1	none
CCc1ccc(-c2cc(C(=O)NCCCn3ccnc3)c3ccccc3n2)s1	none (no result: CXCR6 block, CCR6 antag, EBI2 block, HTR2A ag)
COc1cc(OC)cc(C(=O)N2CCN(C(=O)COc3ccc4ccccc4c3)CC2)c1	EBI2 block 85 | EBI2 conf 68 | EBI2 agonist inactive | bGal counter inactive
O=S(=O)(NC1=NCCC1)c1cccc(NC(=S)Nc2ccc(OC(F)F)cc2)c1	EBI2 block 48 | EBI2 conf inactive | EBI2 agonist inactive | bGal counter inactive
COc1ccc(N2CCN(C(=O)c3cc4ccccc4o3)CC2)cc1	none
CCN(CC)CCSc1nnc2c3ccccc3n(Cc3ccccc3)c2n1	EBI2 block 54 | EBI2 conf inactive | EBI2 agonist inactive | bGal counter inactive
Cc1ccc(N2CC(C(=O)Nc3ccc(S(=O)(=O)NCC4CCCO4)cc3)CC2=O)cc1 (configuration not stated)	EBI2 block 50.6 | EBI2 conf inactive | EBI2 agonist inactive | bGal counter inactive
COc1ccc(/C=C/c2ccc3c(Br)ccc(O)c3n2)cc1	none
O=C(COc1ccc(Br)cc1)N1CCN(c2ccccc2)CC1	EBI2 block 82 | EBI2 conf 67 | EBI2 agonist inactive | bGal counter inactive
O=C(NC1CC1)c1ccc2c(Cl)c3c(nc2c1)CCCC3	none
COc1ccc(C2=C(N)c3ccccc3C2=O)cc1	none
CCC(=O)Nc1ccccc1C(=O)N1CCOCC1	none
C(=C\c1ccccc1)/CN1CCN(C(c2cccc3ccccc23)c2nnnn2C2CCCC2)CC1 (configuration not stated)	none (no result: APJ antagonist, APJ ag, CCR6 antag)
Cc1ccc(NC(=O)C(=O)NCC2CCCN2S(=O)(=O)c2cccs2)cc1C (configuration not stated)	none
CC(NC(=S)NCCc1ccccc1)C(c1cccs1)N1CCN(Cc2ccccc2)CC1 (configuration not stated)	none
Cc1c(Cl)cccc1NC(=O)CC1SCCNC1=O (configuration not stated)	none
COc1ccccc1CNc1cccc(C)n1	none (no result: APJ antagonist, APJ ag, CCR6 antag)
COc1ccc(/C=C2\SC(=S)N(NC(=O)c3ccncc3)C2=O)cc1OC	none (no result: CXCR6 block, CCR6 antag, EBI2 block, HTR2A ag)
O=C(c1ccc(-n2cccn2)cc1)N1CCN(c2ncccc2C(F)(F)F)CC1	EBI2 block 87 | EBI2 conf 80 | EBI2 agonist inactive | bGal counter inactive
O=C(COC(=O)/C=C/c1ccc(Cl)cc1)NCCN1C(=O)CSC1=O	EBI2 block 46 | EBI2 conf inactive | EBI2 agonist inactive | bGal counter inactive
Cc1ccc2[nH]c(C(=O)N3CCN(C=O)CC3)cc2c1	EBI2 block 75 | EBI2 conf inactive | EBI2 agonist inactive | bGal counter inactive
Cc1c(C(=O)N2CCN(C(c3ccccc3)c3ccccc3)CC2)oc2ccccc12	EBI2 block 87.3 | EBI2 conf inactive | EBI2 agonist inactive | bGal counter inactive
COc1ccc(-c2nc(CS(=O)CC(=O)NCCCN3CCCC3)c(C)o2)cc1OC (configuration not stated)	none
CCOC(=O)C(NCc1ccccc1OC)(NC(=O)c1ccccc1)C(F)(F)F (configuration not stated)	none
Cc1ccc2nc(-c3ccc(C#N)cc3)c(Cc3ccccc3C(F)(F)F)n2c1	EBI2 block 46.7 (no result: APJ antagonist, APJ ag, CCR6 antag) | EBI2 conf inactive | EBI2 agonist inactive | bGal counter inactive
Cc1cc2oc(C(=O)N3CCN(CCc4ccccn4)CC3)c(C)c2cc1C	EBI2 block 49.8 | EBI2 conf inactive | EBI2 agonist inactive | bGal counter inactive
COc1cccc(OC)c1OCC(O)CN1CCN(c2ccccc2)CC1 (configuration not stated)	none
O=C(c1ccc(Cl)cc1Cl)N1CCN(c2ccccn2)CC1	none
O=C(CCCc1ccccc1)NCc1ccc2c(c1)OCO2	none
COc1ccc(S(=O)(=O)N2CCCOC2CNC(=O)C(=O)NCc2ccncc2)cc1 (configuration not stated)	none
O=C(c1cccc(F)c1)N1CCN(C(=O)c2cc(-c3ccc(Cl)cc3Cl)on2)CC1	EBI2 block 44 | EBI2 conf inactive | EBI2 agonist inactive | bGal counter inactive
COc1ccccc1NC(=O)c1cc2c(CO)cnc(C)c2oc1=Nc1cccc(C(N)=O)c1	none
O=C(/C=C/c1cccc(F)c1)N1CCN(c2ncccn2)CC1	EBI2 block 90 | EBI2 conf 69 | EBI2 agonist inactive | bGal counter inactive
COc1ccc([C@H]2CC(=O)C=C(c3cc(Cl)cc(Cl)c3)C2)cc1	EBI2 block 46 | EBI2 conf inactive | EBI2 agonist inactive | bGal counter inactive
COc1ccccc1C(=O)N1CCN(C(=O)c2oc3c(C)c(C)ccc3c2C)CC1	EBI2 block 51.3 (no result: APJ antagonist, APJ ag, CCR6 antag) | EBI2 conf inactive | EBI2 agonist inactive | bGal counter inactive
COc1ccc(S(=O)(=O)Nc2cccc3c2O[C@H](CN(C)Cc2ccc(Cl)c(Cl)c2)[C@@H](C)CN([C@H](C)CO)C3=O)cc1	EBI2 block 60 | EBI2 conf 59 | EBI2 agonist inactive | bGal counter inactive
Nc1nc(COc2ccc(F)cc2)nc(N2CCCCC2)n1	none
S=C(NCCc1ccccc1)N1CCN(C(c2ccccc2)c2ccccc2)CC1	EBI2 block 54 | EBI2 conf inactive | EBI2 agonist inactive | bGal counter inactive
O=C(Nc1ccc2cn[nH]c2c1)c1c(Cl)cccc1Cl	none
CCOc1ccc(/C=N/OCC(=O)NC(c2ccccc2)c2ccccc2)cc1	EBI2 block 79 | EBI2 conf 60 | EBI2 agonist inactive | bGal counter inactive
O=C(c1ccc(Cl)cc1)N1CCC(O)(CSc2ccc(Cl)cc2Cl)CC1	EBI2 block 66 | EBI2 conf 56 | EBI2 agonist inactive | bGal counter inactive
